From ChEMBL document CHEMBL2203189, “Synthesis and pharmacology of 1-alkyl-3-(1-naphthoyl)indoles: steric and electronic effects of 4- and 8-halogenated naphthoyl substituents” (Bioorg Med Chem, 2012)
Active and inactive are the calls of the source.

Assays:
Cannabinoid receptor 1 [1] = molecular target: T1, Cannabinoid receptor 1 (Homo sapiens, UniProt P21554); assay: Displacement of [3H]CP55940 from human CB1 receptor expressed in HEK293 cells after 1 hr by liquid scintillation spectrophotometry; format: cell-based
How it was run: (§1)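 Membranes (50 µg) from HEK-293 cells stably expressing human CB1, cultured in DMEM/10% FBS. Incubated with 0.5 nM [3H]CP55,940 and test compound at 1 nM–10 µM in buffer with BSA (5 mg/mL), 1 h at 30 °C. Nonspecific binding defined with excess unlabelled CP55,940. Filtered through GF/B, then scintillation counting.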

Cannabinoid receptor 2 = Cannabinoid receptor 2 (Homo sapiens, UniProt P34972); assay: Displacement of [3H]CP55940 from human CB2 receptor expressed in CHO cells after 1 hr by liquid scintillation spectrophotometry; format: cell-based
How it was run: as §1, with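 “CHO” for “HEK-293”, “CB2,” for “CB1,”, “fetal calf serum.” for “FBS.”, “µM” for “µM in buffer”, “GF/B filtration,” for “Filtered through GF/B,”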

Homo sapiens = organism: Homo sapiens; assay: Selectivity ratio of Ki for human CB1 receptor to Ki for human CB2 receptor
Mus musculus [2] = assay: Locomotor activity in Harlan ICR mouse assessed as inhibition of activity level at 77 umol/kg, iv from 5 to 15 mins by spontaneous locomotor activity test relative to vehicle treated control; format: functional
How it was run: (§2)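 Male ICR mice, n = 6 per dose, single probe dose iv in emulphor–ethanol–saline 1:1:18. Photocell beam interruptions recorded over 10 min, at 5–15 min after dosing. Result given as % inhibition relative to the vehicle group.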

Mus musculus [3] = assay: Antinociceptive activity in Harlan ICR mouse assessed as latency to heat-induced tail flicking at 77 umol/kg, iv at 20 mins relative to control; format: functional
Mus musculus [4] = assay: Hypothermic activity in Harlan ICR mouse assessed as change in rectal temperature at 77 umol/kg, iv at 30 mins; format: functional
How it was run: (§3)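 Male ICR mice, n = 6 per dose. Single probe dose iv in emulphor–ethanol–saline 1:1:18. Rectal temperature taken with a thermistor probe at 25 mm depth before dosing and at 30 min. Result given as change from pre-injection value (°C).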

Mus musculus [5] = assay: Induction of catalepsy in Harlan ICR mouse at 77 umol/kg, iv at 40 mins measured for 5 mins by ring immobility test; format: functional
How it was run: (§4)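 Male ICR mice given a single iv probe dose in emulphor–ethanol–saline 1:1:18. At 40 min placed on a 5.5 cm ring raised 16 cm and observed for 5 min by blinded raters. Up to 5 escapes allowed; mice escaping before 2.5 min excluded. Immobility index = time motionless / 300 s × 100.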

Mus musculus [6] = assay: Locomotor activity in iv dosed Harlan ICR mouse from 5 to 15 mins by spontaneous locomotor activity test; format: functional
Mus musculus [7] = assay: Antinociceptive activity in iv dosed Harlan ICR mouse assessed as latency to heat-induced tail flicking at 20 mins; format: functional
How it was run: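 Male ICR mice, 18–25 g, n = 6 per dose. Multiple doses iv by tail vein in emulphor–ethanol–saline 1:1:18. Tail-flick latency at 20 min, 10 s cutoff, expressed as %MPE.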

Mus musculus [8] = assay: Hypothermic activity in iv dosed Harlan ICR mouse assessed as change in rectal temperature at 30 mins; format: functional; conditions: 0.5 h
Mus musculus [9] = assay: Induction of catalepsy in iv dosed Harlan ICR mouse at 40 mins measured for 5 mins by ring immobility test; format: functional
Cannabinoid receptor 1 [10] = molecular target: T1, Cannabinoid receptor 1; assay: Activation of human CB1 receptor expressed in HEK293 cells assessed as [35S]GTPgamma binding after 90 mins by liquid scintillation spectrophotometry relative to CP55940; format: functional, cell-based
How it was run: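 Membranes from HEK-293 cells stably expressing human CB1, pelleted at 50,000g and taken up in Tris-HCl pH 7.4 with MgCl2, EGTA and NaCl. 10 µg protein with BSA, 20 µM GDP, 0.1 nM [35S]GTPγS and graded test concentrations, 90 min at 30 °C. 2 µM CP55,940 run as internal standard; basal without agonist, nonspecific with 10 µM GTPγS. Filtration, then scintillation counting.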

Mus musculus [11] = assay: Locomotor activity in Harlan ICR mouse at 30 mg/kg, iv from 5 to 15 mins by spontaneous locomotor activity test in the presence of rimonabant; format: functional, organism-based; parameters: dose 30 mg/kg
Mus musculus [12] = assay: Antinociceptive activity in Harlan ICR mouse assessed as latency to heat-induced tail flicking at 30 mg/kg, iv at 20 mins in the presence of rimonabant; format: functional, organism-based; parameters: dose 30 mg/kg
Mus musculus [13] = assay: Hypothermic activity in Harlan ICR mouse assessed as change in rectal temperature at 30 mg/kg, iv at 30 mins in the presence of rimonabant; format: functional, organism-based; parameters: dose 30 mg/kg
Mus musculus [14] = assay: Induction of catalepsy in Harlan ICR mouse at 30 mg/kg, iv 40 mins measured for 5 mins by ring immobility test in the presence of rimonabant; format: functional, organism-based; parameters: dose 30 mg/kg
Mus musculus [15] = assay: Locomotor activity in Harlan ICR mouse assessed as inhibition of activity level at 74 umol/kg, iv from 5 to 15 mins by spontaneous locomotor activity test relative to vehicle treated control; format: functional; how it was run: as §2
Mus musculus [16] = assay: Hypothermic activity in Harlan ICR mouse assessed as change in rectal temperature at 74 umol/kg, iv at 30 mins; format: functional; how it was run: as §3
Mus musculus [17] = assay: Antinociceptive activity in Harlan ICR mouse assessed as latency to heat-induced tail flicking at 74 umol/kg, iv at 20 mins relative to control; format: functional
Mus musculus [18] = assay: Locomotor activity in Harlan ICR mouse assessed as inhibition of activity level at 83 umol/kg, iv from 5 to 15 mins by spontaneous locomotor activity test relative to vehicle treated control; format: functional; how it was run: as §2
Mus musculus [19] = assay: Antinociceptive activity in Harlan ICR mouse assessed as latency to heat-induced tail flicking at 83 umol/kg, iv at 20 mins relative to control; format: functional
Mus musculus [20] = assay: Hypothermic activity in Harlan ICR mouse assessed as change in rectal temperature at 83 umol/kg, iv at 30 mins; format: functional; how it was run: as §3
Mus musculus [21] = assay: Induction of catalepsy in Harlan ICR mouse at 83 umol/kg, iv at 40 mins measured for 5 mins by ring immobility test; format: functional; how it was run: as §4
Mus musculus [22] = organism: Mus musculus; assay: Induction of catalepsy in mouse by ring immobility test; format: functional
Mus musculus [23] = assay: Locomotor activity in Harlan ICR mouse assessed as inhibition of activity level at 86 umol/kg, iv from 5 to 15 mins by spontaneous locomotor activity test relative to vehicle treated control; format: functional; how it was run: as §2
Mus musculus [24] = assay: Antinociceptive activity in Harlan ICR mouse assessed as latency to heat-induced tail flicking at 86 umol/kg, iv at 20 mins relative to control; format: functional
Mus musculus [25] = assay: Hypothermic activity in Harlan ICR mouse assessed as change in rectal temperature at 86 umol/kg, iv at 30 mins; format: functional, organism-based; how it was run: as §3

Chain of Cannabinoid receptor 2 (P34972 whole entry): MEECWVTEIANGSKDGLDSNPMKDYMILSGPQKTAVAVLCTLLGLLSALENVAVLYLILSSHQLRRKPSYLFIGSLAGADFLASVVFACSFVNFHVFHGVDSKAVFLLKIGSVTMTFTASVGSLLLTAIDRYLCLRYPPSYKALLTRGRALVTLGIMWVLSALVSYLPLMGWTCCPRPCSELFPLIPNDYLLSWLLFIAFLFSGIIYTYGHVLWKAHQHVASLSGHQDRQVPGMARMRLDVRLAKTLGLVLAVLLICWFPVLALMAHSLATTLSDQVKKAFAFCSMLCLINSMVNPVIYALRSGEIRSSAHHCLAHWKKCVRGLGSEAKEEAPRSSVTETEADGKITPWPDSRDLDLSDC
T1 sequence (P21554 whole entry): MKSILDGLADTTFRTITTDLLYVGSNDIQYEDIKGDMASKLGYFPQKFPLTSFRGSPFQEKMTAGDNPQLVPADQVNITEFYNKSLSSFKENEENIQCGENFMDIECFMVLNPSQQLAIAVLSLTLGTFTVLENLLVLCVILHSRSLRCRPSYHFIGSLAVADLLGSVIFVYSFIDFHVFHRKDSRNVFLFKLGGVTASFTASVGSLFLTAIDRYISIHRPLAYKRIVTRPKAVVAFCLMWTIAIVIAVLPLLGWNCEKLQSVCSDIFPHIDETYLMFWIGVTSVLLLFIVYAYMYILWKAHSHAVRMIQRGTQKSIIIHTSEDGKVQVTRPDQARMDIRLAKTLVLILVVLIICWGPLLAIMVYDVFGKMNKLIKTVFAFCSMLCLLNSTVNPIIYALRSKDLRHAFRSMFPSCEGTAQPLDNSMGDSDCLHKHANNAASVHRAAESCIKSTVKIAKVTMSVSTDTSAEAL

| SMILES | Ki (Cannabinoid receptor 1 [1]) | Ki (Cannabinoid receptor 2) | Ratio Ki (Homo sapiens) | ED50 (Mus musculus [6]) | ED50 (Mus musculus [7]) | ED50 (Mus musculus [8]) | further results |
| --- | --- | --- | --- | --- | --- | --- | --- |
| CCCn1cc(C(=O)c2ccc(Br)c3ccccc23)c2ccccc21 | 161 nM | 27 nM | 6 |  |  |  | inhibition in vivo at 77 µmol/kg (Mus musculus [2]): 71%; Activity (Mus musculus [3]): 75%; Activity (Mus musculus [4]): -3.9%; Activity (Mus musculus [5]): 26% |
| CCCn1c(C)c(C(=O)c2ccc(F)c3ccccc23)c2ccccc21 | 530 nM | 38 nM | 14 | 9.6 µmol/kg | 11.9 µmol/kg | 30.1 µmol/kg | ED50 (Mus musculus [9]): 23.2 µmol/kg; Emax (Cannabinoid receptor 1 [10]): 59%; Activity (Mus musculus [11]): inactive; Activity (Mus musculus [12]): inactive; Activity (Mus musculus [13]): inactive; Activity (Mus musculus [14]): inactive |
| CCCn1c(C)c(C(=O)c2ccc(Br)c3ccccc23)c2ccccc21 | 373 nM | 31 nM | 12 |  |  |  | inhibition in vivo at 74 µmol/kg (Mus musculus [15]): 80%; Activity (Mus musculus [16]): -5%; Activity (Mus musculus [17]): 96% |
| CCCn1c(C)c(C(=O)c2cccc3cccc(Cl)c23)c2ccccc21 | > 10000 nM | 174 nM | > 57 |  |  |  | inhibition in vivo at 83 µmol/kg (Mus musculus [18]): 70%; Activity (Mus musculus [19]): 42%; Activity (Mus musculus [20]): -2.3%; Activity (Mus musculus [21]): 15% |
| CCCCCn1cc(C(=O)c2ccc(Br)c3ccccc23)c2ccccc21 | 1.2 nM | 1.1 nM | 1 |  |  |  |  |
| CCCCCn1cc(C(=O)c2cccc3ccccc23)c2ccccc21 |  |  | 3.2 | 0.44 µmol/kg | 0.09 µmol/kg | 1.7 µmol/kg | ED50 (Mus musculus [22]): 3 µmol/kg |
| CCCCCn1c(C)c(C(=O)c2cccc3cccc(Cl)c23)c2ccccc21 | 116 nM | 19 nM | 6.1 |  |  |  | inhibition in vivo at 77 µmol/kg (Mus musculus [2]): 84%; Activity (Mus musculus [3]): 100%; Activity (Mus musculus [4]): -5.5%; Activity (Mus musculus [5]): 86% |
| CCCCCn1cc(C(=O)c2cccc3cccc(Br)c23)c2ccccc21 | 21 nM | 5.4 nM | 4 | 1.4 µmol/kg | 1.8 µmol/kg | 2.4 µmol/kg | ED50 (Mus musculus [9]): 3.7 µmol/kg |
| CCCn1cc(C(=O)c2cccc3cccc(Cl)c23)c2ccccc21 | 642 nM | 134 nM | 4.8 |  |  |  | inhibition in vivo at 86 µmol/kg (Mus musculus [23]): 68%; Activity (Mus musculus [24]): 72%; Activity (Mus musculus [25]): inactive |
| CCCCCn1cc(C(=O)c2cccc3cccc(I)c23)c2ccccc21 | 73 nM | 3.3 nM | 22 | 1.8 µmol/kg | 1.3 µmol/kg | 6.4 µmol/kg | ED50 (Mus musculus [9]): 3.6 µmol/kg |
| CCCn1c(C)c(C(=O)c2ccc(Cl)c3ccccc23)c2ccccc21 | 187 nM | 22 nM | 9 |  |  |  | inhibition in vivo at 83 µmol/kg (Mus musculus [18]): 70%; Activity (Mus musculus [19]): 100%; Activity (Mus musculus [20]): -5.4%; Activity (Mus musculus [21]): 70% |
| CCCn1cc(C(=O)c2cccc3cccc(Br)c23)c2ccccc21 | > 10000 nM | 192 nM | > 52 |  |  |  | inhibition in vivo at 77 µmol/kg (Mus musculus [2]): 76%; Activity (Mus musculus [3]): 9%; Activity (Mus musculus [4]): -2%; Activity (Mus musculus [5]): 5% |
| CCCCCc1cc(O)c2c(c1)OC(C)(C)[C@@H]1CCC(C)=C[C@@H]21 [DRONABINOL] |  |  |  | 3.2 µmol/kg |  |  |  |
